Data set [1] can be described thus: Inhibition of Escherichia coli (K12J53) Dihydopteroate synthase. In outline: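 Ammonium sulfate fraction (30–70%) from alumina-disrupted E. coli K12J53 grown on brain-heart infusion agar at 37 °C; it contains both pyrophosphokinase and synthase. Read-out was [14C]dihydropteroate. The 50% inhibitory concentration came from 1/dpm vs. concentration plots, divided by p-aminobenzoate concentration (EII50).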

The test system of data set [2] is Escherichia coli. Nature of the data set: In vitro inhibition of Escherichia coli (K12J53) growth.
The nature of data set [3]: PKa value was measured. In kind it is physicochemical.

A word on the pKa: it is the negative logarithm of the acid dissociation constant. A low value points to a stronger acid or weaker base.

In turn, `Nc1ccc(S(N)(=O)=O)cc1` gave an EII50 in data set [1] of 25.
`Cn1cccn/c1=N\S(=O)(=O)c1ccc(N)cc1` registered an EII50 in data set [1] of 31.2. In data set [2], this compound showed a GII50 greater than 100000.
Regarding `Cc1nnc(NS(=O)(=O)c2ccc(N)cc2)s1` [SULFAMETHIZOLE], in data set [3], the pKa amounted to 5.22. In data set [1], this compound gave an EII50 of 0.4.
Regarding `N#CNS(=O)(=O)c1ccc(N)cc1`, the pKa in data set [3] is 2.92. This compound showed an EII50 in data set [1] of 8. The compound also registered a GII50 in data set [2] greater than 50000.
Consider `CN(c1nccs1)S(=O)(=O)c1ccc(N)cc1`, for which the EII50 in data set [1] was 35.4. In data set [2], the GII50 is greater than 10000.
Compound `Nc1ccc(S(=O)(=O)Nc2nccs2)cc1` [SULFATHIAZOLE] came in with a pKa in data set [3] of 7.23. This compound also registered an EII50 in data set [1] of 0.9.
The like results for `Cc1cc(C)nc(NS(=O)(=O)c2ccc(N)cc2)n1` [SULFAMETHAZINE] were, in that order, 7.51 and 1.92.
In data set [1], `Cc1cc(C)nc(N(C)S(=O)(=O)c2ccc(N)cc2)n1` returned an EII50 of 10.8.
`CC(=O)NS(=O)(=O)c1ccc(N)cc1` [SULFACETAMIDE] came in with a pKa in data set [3] of 5.38. The EII50 in data set [1] was 4.44.
Compound `Nc1ccc(S(=O)(=O)Nc2ccccn2)cc1` [SULFAPYRIDINE] registered a pKa in data set [3] of 8.56. The compound also displayed an EII50 in data set [1] of 4.2.
The like results for `NC(=O)NS(=O)(=O)c1ccc(N)cc1` [SULFACARBAMIDE] were, in that order, 5.42 and 8.4.
In data set [1], `Cn1cccc/c1=N/S(=O)(=O)c1ccc(N)cc1` came in with an EII50 of 8. The GII50 in data set [2] was 30000.
The like results for `CN(c1ccccn1)S(=O)(=O)c1ccc(N)cc1` were, in that order, 30 and 40000.
Regarding `Nc1ccc(S(=O)(=O)Nc2ncccn2)cc1`, the EII50 in data set [1] was determined as 2.56.
In data set [1], `Cc1cc(C)n(C)/c(=N/S(=O)(=O)c2ccc(N)cc2)n1` came in with an EII50 of 26. The compound also came in with a GII50 in data set [2] of 52000.
For `CNS(=O)(=O)c1ccc(N)cc1`, the pKa in data set [3] was found to be 10.8. In data set [1], this compound came in with an EII50 of 32.4. The compound also registered a GII50 in data set [2] of 60000.
The compound `CN(c1ncccn1)S(=O)(=O)c1ccc(N)cc1` returned an EII50 in data set [1] of 9.2. Besides, the GII50 in data set [2] is 10000.
`Nc1ccc(S(=O)(=O)NC(=O)c2ccccc2)cc1` [SULFABENZAMIDE]: the pKa in data set [3] amounted to 4.57. Besides, the EII50 in data set [1] came to 5.2.
Consider `N=C(N)NS(=O)(=O)c1ccc(N)cc1`, for which the EII50 in data set [1] was 10.2.
For the compound `Cn1ccs/c1=N\S(=O)(=O)c1ccc(N)cc1`, the EII50 in data set [1] came to 13.4. Further, in data set [2], the GII50 is greater than 10000.
Compound `CN(C)S(=O)(=O)c1ccc(N)cc1` registered an EII50 in data set [1] of 82. Moreover, the GII50 in data set [2] was greater than 35000.
`COc1cc(NS(=O)(=O)c2ccc(N)cc2)nc(OC)n1` [SULFADIMETHOXINE] gave a pKa in data set [3] of 5.98. In data set [1], this compound registered an EII50 of 0.85.

Source of the values: ChEMBL document CHEMBL1121916, “Structure-activity relationships in dihydropteroate synthase inhibition by sulfanilamides. Comparison with the antibacterial activity” (J Med Chem, 1981).
